From ChEMBL document CHEMBL1146292, “Dual serotonin transporter/histamine H3 ligands: Optimization of the H3 pharmacophore” (Bioorg Med Chem Lett, 2007) come the findings set out here.

In one data set the target is Histamine H3 receptor (Homo sapiens, UniProt Q9Y5N1). Nature of the data set: Binding affinity to human histamine H3 receptor. In a few lines:
(§1)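 Means of at least three independent experiments, each run in triplicate; standard error of the mean reported.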

Data set [1] concerns the target Sodium-dependent serotonin transporter (Rattus norvegicus, UniProt P31652). The experiment in a line: Binding affinity to rat SERT. In a few lines: as §1
Data set [2] deals with Sodium-dependent serotonin transporter (Homo sapiens, UniProt P31645). The experiment in a line: Binding affinity to human SERT.
Sequence of Sodium-dependent serotonin transporter (Homo sapiens, UniProt P31645) (P31645 whole entry): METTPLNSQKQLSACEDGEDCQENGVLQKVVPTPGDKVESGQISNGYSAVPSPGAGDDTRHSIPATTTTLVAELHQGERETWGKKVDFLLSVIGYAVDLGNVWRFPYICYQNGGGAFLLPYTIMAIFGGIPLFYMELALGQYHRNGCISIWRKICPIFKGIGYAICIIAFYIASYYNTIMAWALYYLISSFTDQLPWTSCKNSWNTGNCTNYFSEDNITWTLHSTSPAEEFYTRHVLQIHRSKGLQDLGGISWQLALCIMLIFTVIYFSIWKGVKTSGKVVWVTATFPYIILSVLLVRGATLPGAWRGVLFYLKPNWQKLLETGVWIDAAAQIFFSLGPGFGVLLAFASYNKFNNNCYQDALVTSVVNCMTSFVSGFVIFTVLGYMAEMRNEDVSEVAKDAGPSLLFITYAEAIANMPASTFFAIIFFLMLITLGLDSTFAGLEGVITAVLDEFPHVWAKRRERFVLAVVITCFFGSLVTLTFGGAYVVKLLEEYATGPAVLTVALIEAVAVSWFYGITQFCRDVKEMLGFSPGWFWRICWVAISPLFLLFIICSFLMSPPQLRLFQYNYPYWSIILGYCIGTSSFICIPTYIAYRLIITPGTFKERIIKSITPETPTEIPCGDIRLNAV
A short description of data set [3]: Drug level in mouse brain at 10 mg/kg, ip after 24 hrs. The data set is classed as ADME, organism-based. Also on record: dose 10 mg/kg, route intraperitoneal. The note with it: read-out: Drug uptake. In a few lines: (§2)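 Mice given a single 10 mg/kg intraperitoneal dose. Brain drug concentration measured at 1 h and at 24 h post-dose, n = 3.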
Another data set concerns Mus musculus. The experiment in a line: Effect on 5-HTP-induced head twitch in mouse at 10 mg/kg, ip after 1 hr relative to control. It counts as functional. The conditions noted are these: route intraperitoneal. In a few lines:
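5-HTP-induced head-twitch model in mice. Test agent given at 10 mg/kg intraperitoneally, n = 4 per compound. Head twitches scored at 1 h and 24 h post-dose and expressed as percent of the control response.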

Data set [4] can be described thus: Drug level in mouse brain at 10 mg/kg, ip after 1 hr. It counts as ADME, organism-based. Also on record: dose 10 mg/kg, route intraperitoneal. The note with it: read-out: Drug uptake. In a few lines: as §2

Sequence of Histamine H3 receptor (Q9Y5N1 whole entry): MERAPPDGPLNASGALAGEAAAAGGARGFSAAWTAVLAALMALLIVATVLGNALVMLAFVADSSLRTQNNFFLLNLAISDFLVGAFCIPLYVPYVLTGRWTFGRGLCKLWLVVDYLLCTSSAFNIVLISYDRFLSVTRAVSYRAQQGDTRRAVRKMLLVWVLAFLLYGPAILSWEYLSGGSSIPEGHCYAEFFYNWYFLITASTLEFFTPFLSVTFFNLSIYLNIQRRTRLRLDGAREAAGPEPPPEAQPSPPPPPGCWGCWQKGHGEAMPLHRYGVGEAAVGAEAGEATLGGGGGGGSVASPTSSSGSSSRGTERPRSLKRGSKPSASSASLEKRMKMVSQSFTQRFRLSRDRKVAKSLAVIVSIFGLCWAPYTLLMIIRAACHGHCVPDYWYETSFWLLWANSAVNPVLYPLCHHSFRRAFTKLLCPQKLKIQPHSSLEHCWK
Sequence of Sodium-dependent serotonin transporter (Rattus norvegicus, UniProt P31652) (P31652 whole entry): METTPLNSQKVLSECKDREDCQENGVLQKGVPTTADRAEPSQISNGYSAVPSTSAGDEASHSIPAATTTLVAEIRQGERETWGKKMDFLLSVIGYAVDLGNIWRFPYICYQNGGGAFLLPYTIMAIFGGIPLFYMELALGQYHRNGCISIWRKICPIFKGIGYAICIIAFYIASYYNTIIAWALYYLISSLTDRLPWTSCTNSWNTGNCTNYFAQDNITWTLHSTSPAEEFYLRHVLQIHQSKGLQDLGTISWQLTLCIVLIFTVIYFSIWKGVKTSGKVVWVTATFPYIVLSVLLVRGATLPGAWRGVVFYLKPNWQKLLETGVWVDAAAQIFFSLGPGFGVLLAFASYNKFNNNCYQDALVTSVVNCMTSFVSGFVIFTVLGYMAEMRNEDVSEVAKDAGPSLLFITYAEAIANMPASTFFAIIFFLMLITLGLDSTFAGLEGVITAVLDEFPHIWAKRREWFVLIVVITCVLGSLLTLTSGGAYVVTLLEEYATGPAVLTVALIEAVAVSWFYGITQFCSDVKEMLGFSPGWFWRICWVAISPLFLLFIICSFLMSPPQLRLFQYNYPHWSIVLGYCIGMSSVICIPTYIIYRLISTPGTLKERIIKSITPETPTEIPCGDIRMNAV

By Ki is commonly meant a measure of affinity in units of concentration, obtained from inhibition or displacement. Lower therefore signals tighter binding. Take `COc1ccc(C2CN(C)Cc3cc(OCCCN4CCC(F)(F)C4)ccc32)cc1` (centres undefined): the inhibition constant Ki is 9.5 nM on Histamine H3 receptor, 8 nM in data set [1] and 7.3 nM in data set [2].

For the compound `COc1ccc(C2CN(C)Cc3cc(OCCCN4CCN(c5ccc(C(F)(F)F)cc5)CC4)ccc32)cc1` (centres undefined), the Ki at Histamine H3 receptor is 1440 nM; in data set [1] it was 25 nM; in data set [2], 33 nM.

As for `COc1ccc(C2CN(C)Cc3cc(OCCCN4CCN(C5CC5)CC4)ccc32)cc1` (centres undefined), the Ki came to 30 nM on Histamine H3 receptor, 10 nM in data set [1] and 18 nM in data set [2].

Consider `COc1ccc(C2CN(C)Cc3cc(OCCCN4CCN(c5ccncc5)CC4)ccc32)cc1` (centres undefined), for which the values for the Ki (at Histamine H3 receptor; in data set [1]; in data set [2]) were 3.3 nM, 5.3 nM and 4 nM, respectively.

With `COc1ccc(C2CN(C)Cc3cc(OCCCN4CCCC(F)(F)C4)ccc32)cc1` (centres undefined), the figures for the inhibition constant (Ki) in data set [1] and in data set [2] were 10 nM and 8.2 nM, respectively.

Regarding `COc1ccc(C2CN(C)Cc3cc(OCCCN4CCN(c5ccc(C#N)cc5)CC4)ccc32)cc1` (centres undefined), the Ki stood at 144 nM at Histamine H3 receptor, 3.3 nM in data set [1] and 8 nM in data set [2].

Regarding `COc1ccc(C2CN(C)Cc3cc(OCCCN4CCN(c5ccccc5O)CC4)ccc32)cc1` (centres undefined), the Ki on Histamine H3 receptor was 1110 nM; in data set [1], 5.7 nM; in data set [2], 7.2 nM.

With `COc1ccc(C2CN(C)Cc3cc(OCCCN4CC(F)(F)C4)ccc32)cc1` (centres undefined), the Ki on Histamine H3 receptor amounted to 69 nM; in data set [2] it was 2.9 nM.

Regarding `CCN1CCN(CCCOc2ccc3c(c2)CN(C)CC3c2ccc(OC)cc2)CC1` (centres undefined), the inhibition constant Ki at Histamine H3 receptor came to 12 nM; in data set [1], 1.5 nM.

For `COc1ccc(C2CN(C)Cc3cc(OCCCN4CCOCC4)ccc32)cc1` (centres undefined), in data set [3], the concentration at 24 h was less than 1 µM. This compound also showed an Activity with Mus musculus of more than 500%. Also, the Ki at Histamine H3 receptor turned out to be 3.8 nM; in data set [1], 4.8 nM; in data set [2] it was 6.5 nM. Further, the concentration at 1 h in data set [4] was determined as 12.5 µM.

Regarding `COc1ccc(C2CN(C)Cc3cc(OCCCN4CCC(C(F)(F)F)CC4)ccc32)cc1` (centres undefined), the inhibition constant Ki at Histamine H3 receptor worked out at 40 nM; in data set [1], 19 nM; in data set [2], 14 nM.

As to `COc1ccc(C2CN(C)Cc3cc(OCCCN4CCC(C#N)CC4)ccc32)cc1` (centres undefined), the Ki on Histamine H3 receptor stood at 7.4 nM; in data set [1], 5.3 nM; in data set [2] it was 5.3 nM.

With `COc1ccc(C2CN(C)Cc3cc(OCCCN4CCC(CO)CC4)ccc32)cc1` (centres undefined), the results for the Ki (on Histamine H3 receptor; in data set [1]; in data set [2]) were 9.5 nM, 2 nM and 3.2 nM, respectively.

Turning to `COc1ccc(C2CN(C)Cc3cc(OCCCN4CCN(C(=O)C(C)C)CC4)ccc32)cc1` (centres undefined), the values for the inhibitory constant (Ki) (at Histamine H3 receptor; in data set [1]; in data set [2]) were 509 nM, 15 nM and 15 nM, respectively.

As for `COc1ccc(C2CN(C)Cc3cc(OCCCN4CCN(C(C)C)CC4)ccc32)cc1` (centres undefined), the inhibitory constant (Ki) at Histamine H3 receptor stood at 9.7 nM; in data set [1], 1.3 nM; in data set [2], 1.8 nM.

Regarding `COc1ccc(C2CN(C)Cc3cc(OCCCN4CCN(c5nccs5)CC4)ccc32)cc1` (centres undefined), the values for the Ki (on Histamine H3 receptor; in data set [1]; in data set [2]) were 268 nM, 2.7 nM and 5.3 nM, respectively.

Regarding `COc1ccc(C2CN(C)Cc3cc(OCCCN4CCN(C(C)=O)CC4)ccc32)cc1` (centres undefined), the inhibition constant (Ki) at Histamine H3 receptor was 267 nM; in data set [1], 15 nM; in data set [2], 42 nM.

Consider `COc1ccc(C2CN(C)Cc3cc(OCCCN4CCC4)ccc32)cc1` (centres undefined), for which the figures for the Ki in data set [1] and in data set [2] were 1 nM and 4.8 nM, respectively.

With `COc1ccc(C2CN(C)Cc3cc(OCCCN4CCC(O)CC4)ccc32)cc1` (centres undefined), the values for the inhibition constant (Ki) (at Histamine H3 receptor; in data set [1]; in data set [2]) were 11 nM, 1.2 nM and 3.8 nM, respectively.

Regarding `COc1ccc(C2CN(C)Cc3cc(OCCCN4CCS(=O)(=O)CC4)ccc32)cc1` (centres undefined), the Ki came to 106 nM at Histamine H3 receptor, 6.3 nM in data set [1] and 12 nM in data set [2].

As for `COc1ccc(C2CN(C)Cc3cc(OCCCN4CCC(F)CC4)ccc32)cc1` (centres undefined), in data set [3], the concentration at 24 h is 2.5 µM. This compound had an Activity in the data set with Mus musculus of more than 500%. In addition, the Ki stood at 1.6 nM in data set [1] and 2.9 nM in data set [2]. In addition, in data set [4], the concentration at 1 h was 6.1 µM.

With `COc1ccc(C2CN(C)Cc3cc(OCCCN4CCC(F)(F)CC4)ccc32)cc1` (centres undefined), the results for the Ki (on Histamine H3 receptor; in data set [1]; in data set [2]) were 8.7 nM, 5.7 nM and 6.5 nM, respectively.

Consider `COc1ccc(C2CN(C)Cc3cc(OCCCNC4CC4)ccc32)cc1` (centres undefined), for which the Ki on Histamine H3 receptor amounted to 38 nM; in data set [1], 3 nM; in data set [2], 19.3 nM.

For `CCNCCCOc1ccc2c(c1)CN(C)CC2c1ccc(OC)cc1` (centres undefined), the inhibitory constant (Ki) on Histamine H3 receptor turned out to be 47 nM; in data set [1], 0.73 nM; in data set [2], 3.4 nM.

With `CCN(CC)CCCOc1ccc2c(c1)CN(C)CC2c1ccc(OC)cc1` (centres undefined), the Ki on Histamine H3 receptor turned out to be 1.7 nM; in data set [1], 2.2 nM.

Take `COc1ccc(C2CN(C)Cc3cc(OCCCN4CCN(C(=O)c5cccn5C)CC4)ccc32)cc1` (centres undefined): the Ki on Histamine H3 receptor turned out to be 2610 nM; in data set [1] it was 8.4 nM; in data set [2], 8.8 nM.

In the case of `COc1ccc(C2CN(C)Cc3cc(OCCCN(C4CC4)C4CC4)ccc32)cc1` (centres undefined), the inhibitory constant (Ki) on Histamine H3 receptor turned out to be 7.4 nM; in data set [1], 7.6 nM; in data set [2] it was 9.7 nM.

`COc1ccc(C2CN(C)Cc3cc(OCCCN4CCN(C(=O)c5ccncc5)CC4)ccc32)cc1` (centres undefined): the inhibition constant Ki at Histamine H3 receptor is 2840 nM; in data set [1] it was 21 nM; in data set [2], 19 nM.
